Results: article PMC12988600 (AAPS PharmSciTech, 2019)
Values after ≈ are worked out from the molar mass of the structure shown.

Legend:
[1] = system: ERL-resistant HCC827 cells; experiment: In vitro cytotoxicity, crystal violet; assay type: cell-based; conditions: 48 h
[2] = system: HCC 827/ERL cells; experiment: Annexin V-FITC apoptosis assay, flow cytometry; assay type: cell-based; conditions: HCC827/ERL cells, 48 h, VA 0.5 mM where present
[3] = Saturation solubility of ERL batches in water; assay type: physicochemical
[4] = In vitro dissolution, USP apparatus II; assay type: physicochemical; conditions: within 5 min
Procedure, shortened: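 USP II paddle dissolution at 37 ± 0.5°C and 75 rpm in 500 ml of 0.1 N HCl, FaSSIF or FeSSIF. Plain drug or liquisolid formulation was added at 50 mg drug-equivalent. Aliquots were taken at […], with the medium replaced each time. Samples were centrifuged at 10,000 rpm for 10 min and the supernatant was quantified by HPLC-DAD at 246 nm.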

[5] = human; cited from earlier work

solubility at 24 h [3] | % drug dissolved ([4]; FaSSIF) | % drug dissolved ([4]; FeSSIF) | Compound | Cell killing ([1]; 0.5 mM) | Apoptotic cells [2] | % cell killing ([1]; 25 μM (highest concentration)) | Absorbed after oral administration [5]
 |  |  | CCCC(CCC)C(=O)O [VA, 2-propylpentanoic acid] | did not show significant cell killing | poor apoptotic effect |  | 
0.7 µg/mL (≈ 1.78 µM) | 1.1% | 13% | C#Cc1cccc(Nc2ncnc3cc(OCCOC)c(OCCOC)cc23)c1 [ERL, Erlotinib] |  |  | < 15% | about 60%
